Laboratory results as given in ChEMBL document CHEMBL1255417, “Correlation between in vitro activity of posaconazole and in vivo efficacy against Rhizopus oryzae infection in mice” (Antimicrob Agents Chemother, 2010).
≈ marks a conversion by molar mass, not a printed value. Calls of active or inactive are those of the source. The rule behind the calls is not given here.

Experiments:
Rhizopus arrhizus [1] = experiment: Antifungal activity against drug-susceptible Rhizopus oryzae UTHSC 05-1679 by broth microdilution method; assay type: functional
Summary of the method: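 CLSI broth microdilution for filamentous fungi (M38-A2); MIC recorded in µg/ml against clinical isolates; breakpoints applied at 24 h.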

Rhizopus arrhizus [2] = experiment: Antifungal activity against drug-susceptible Rhizopus oryzae UTHSC 06-2374 after 24 to 48 hrs; assay type: functional
Summary of the method: (§1)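 Minimum fungicidal concentration taken from the broth microdilution plates. From each well with complete inhibition (optically clear), 20 ul is plated on potato dextrose agar. Plates are incubated at 35°C for 24 to 48 h. The MFC is the lowest drug concentration giving no growth.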

Rhizopus arrhizus [3] = experiment: Antifungal activity against drug-susceptible Rhizopus oryzae UTHSC 05-3111 after 24 to 48 hrs; assay type: functional; summary of the method: as §1
Rhizopus arrhizus [4] = experiment: Antifungal activity against drug-susceptible Rhizopus oryzae UTHSC 06-89 by broth microdilution method; assay type: functional
Rhizopus arrhizus [5] = experiment: Antifungal activity against drug-susceptible Rhizopus oryzae UTHSC 04-278 at 5 ug by disk diffusion assay; assay type: functional; conditions: read-out: DIZ
Summary of the method: (§2)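 Neo-Sensitabs tablet diffusion on Mueller-Hinton agar, following guidelines for molds; 9 mm tablets containing 5 µg posaconazole; inhibition zone diameter measured in mm; zone breakpoints applied at 24 h.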

Rhizopus arrhizus [6] = experiment: Antifungal activity against drug-susceptible Rhizopus oryzae UTHSC 03-228 after 24 to 48 hrs; assay type: functional
Rhizopus arrhizus [7] = experiment: Antifungal activity against drug-susceptible Rhizopus oryzae UTHSC 412-546 after 24 to 48 hrs; assay type: functional
Rhizopus arrhizus [8] = experiment: Antifungal activity against drug-intermediate Rhizopus oryzae UTHSC 05-114 by broth microdilution method; assay type: functional
Summary of the method: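 Broth microdilution MIC in µg/ml, run per the CLSI (formerly NCCLS) guideline for filamentous fungi, M38-A2.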

Rhizopus arrhizus [9] = experiment: Antifungal activity against drug-susceptible Rhizopus oryzae UTHSC 06-329 by broth microdilution method; assay type: functional
Summary of the method: (§3)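 Posaconazole MIC in ug/ml, determined by broth microdilution following the CLSI guidelines for moulds (M38-A2).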

Rhizopus arrhizus [10] = experiment: Antifungal activity against drug-susceptible Rhizopus oryzae UTHSC 02-2882 infected in OF1 mouse assessed as reduction in kidney fungal load at 10-30 mg/kg, po bid; assay type: functional, organism-based
Summary of the method: (§4)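 Tissue burden in immunosuppressed male OF1 mice, using cyclophosphamide 200 mg/kg i.p. plus 5-fluorouracil 150 mg/kg i.v. on day −1. Mice received 2 × 10^4 CFU i.v. by tail vein, then oral gavage at 10, 20 or 30 mg/kg BID from 24 h post-challenge, with ceftazidime cover; untreated controls. Groups of 10 were killed on day 4. Kidneys and brains were homogenized in 2 ml saline, serially diluted 10-fold, plated on PDA and counted after 24 h at 35°C.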

Rhizopus arrhizus [11] = experiment: Antifungal activity against drug-susceptible Rhizopus oryzae UTHSC 03-2970 at 5 ug by disk diffusion assay; assay type: functional; conditions: read-out: DIZ
Summary of the method: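 Neo-Sensitabs tablet diffusion on Mueller-Hinton agar, following the guidelines for molds. Tablets were 9 mm in diameter and held 5 µg of drug. The read-out was inhibition zone diameter in mm.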

Rhizopus arrhizus [12] = experiment: Antifungal activity against drug-susceptible Rhizopus oryzae UTHSC 06-2457 by broth microdilution method; assay type: functional; summary of the method: as §3
Rhizopus arrhizus [13] = experiment: Antifungal activity against drug-susceptible Rhizopus oryzae UTHSC 06-3827 at 5 ug by disk diffusion assay; assay type: functional; conditions: read-out: DIZ
Summary of the method: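 Neo-Sensitabs tablet diffusion on Mueller-Hinton agar, run per the mould guidelines. Tablets are 9 mm in diameter and carry 5 ug posaconazole. The read-out is the inhibition zone diameter in mm.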

Rhizopus arrhizus [14] = experiment: Antifungal activity against drug-susceptible Rhizopus oryzae UTHSC 02-2882 infected in OF1 mouse assessed as reduction in brain fungal load at 10-30 mg/kg, po bid treated 24 hrs after fungal infection; assay type: functional, organism-based; summary of the method: as §4
Rhizopus arrhizus [15] = experiment: Antifungal activity against drug-susceptible Rhizopus oryzae UTHSC 06-89 infected in OF1 mouse assessed as reduction in kidney fungal load at 10-30 mg/kg, po bid; assay type: functional, organism-based
Rhizopus arrhizus [16] = experiment: Antifungal activity against drug-susceptible Rhizopus oryzae UTHSC 05-1817 at 5 ug by disk diffusion assay; assay type: functional; conditions: read-out: DIZ; summary of the method: as §2
Rhizopus arrhizus [17] = experiment: Antifungal activity against drug-susceptible Rhizopus oryzae UTHSC 06-4035 after 24 to 48 hrs; assay type: functional; summary of the method: as §1
Rhizopus arrhizus [18] = experiment: Antifungal activity against drug-susceptible Rhizopus oryzae UTHSC 05-2447 after 24 to 48 hrs; assay type: functional
Summary of the method: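 Minimum fungicidal concentration: 20 µl from each microdilution well showing complete inhibition (optically clear) plated on potato dextrose agar, incubated 35°C for 24 to 48 h; MFC taken as lowest drug concentration giving no growth.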

Rhizopus arrhizus [19] = experiment: Antifungal activity against drug-susceptible Rhizopus oryzae UTHSC 412-546 at 5 ug by disk diffusion assay; assay type: functional; conditions: read-out: DIZ

CC[C@@H]([C@H](C)O)n1ncn(-c2ccc(N3CCN(c4ccc(OC[C@@H]5CO[C@@](Cn6cncn6)(c6ccc(F)cc6F)C5)cc4)CC3)cc2)c1=O [POSACONAZOLE]
MIC (Rhizopus arrhizus [1]): 0.5 µg/mL (≈ 0.713 µM)
MFC (Rhizopus arrhizus [2]): 1 µg/mL (≈ 1.43 µM)
MFC (Rhizopus arrhizus [3]): 2 µg/mL (≈ 2.85 µM)
MIC (Rhizopus arrhizus [4]): 0.25 µg/mL (≈ 0.357 µM)
zone of inhibition at 5 µg/disc (Rhizopus arrhizus [5]): 18 mm
MFC (Rhizopus arrhizus [6]): 1 µg/mL (≈ 1.43 µM)
MFC (Rhizopus arrhizus [7]): 8 µg/mL (≈ 11.4 µM)
MIC (Rhizopus arrhizus [8]): 2 µg/mL (≈ 2.85 µM)
MIC (Rhizopus arrhizus [9]): 0.5 µg/mL (≈ 0.713 µM)
Activity (Rhizopus arrhizus [10]): Active
zone of inhibition at 5 µg/disc (Rhizopus arrhizus [11]): 20 mm
MIC (Rhizopus arrhizus [12]): 1 µg/mL (≈ 1.43 µM)
zone of inhibition at 5 µg/disc (Rhizopus arrhizus [13]): 18 mm
Activity (Rhizopus arrhizus [14]): Active
Activity (Rhizopus arrhizus [15]): Active
zone of inhibition at 5 µg/disc (Rhizopus arrhizus [16]): 25 mm
MFC (Rhizopus arrhizus [17]): 0.5 µg/mL (≈ 0.713 µM)
MFC (Rhizopus arrhizus [18]): 1 µg/mL (≈ 1.43 µM)
zone of inhibition at 5 µg/disc (Rhizopus arrhizus [19]): 15 mm
